Rows were chosen to be rich in hits. Some 0.63% of all compounds tested hit in one or more screens of this group.
GSK3B inh: blocks human GSK3beta kinase activity; P49841; GST-GSK3beta kinase, ADP-Glo luminescence, 60 min; hits give low values; activity score (negative = inhibition), % at 10 µM; actives 0.038% (n = 300,000);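 active means more than half of replicate wells score below -50%, meaning over 50% inhibition versus plate controls; inconclusive means some replicates but at most half score below -50%; inactive means no replicate scores below -50%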
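Assay system: GST-fused GSK3beta enzyme, cell-free / Medium: Tris pH 7.5 buffer with MgCl2, DTT, BSA, heparin / Also added: peptide substrate plus 25 µM ATP (final) / Compound: 10 µM single point / Timing: kinase reaction with compound 60 min at room temperature / Detection: ADP-Glo luminescence / Benchmarks: DMSO neutral wells and GW8510 at 20 µM as positive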
DSG3 Ab inh: inhibitors of pemphigus antibody binding to human desmoglein-3 | P32926 | DSG3-coupled beads, scFv-anti-DSG3-GFP binding, flow cytometry; hits give low values | binding (percent of control), % at 10 µM | actives 0.48% (n = 310,000) | AID 588358;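 active means binding more than 3 SD below its plate's average and above zero; inconclusive means below that plate limit but binding exactly zero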;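 further: hits lower antibody fragment binding to DSG3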
MT1-MMP act inh: MT1-MMP (human) activation inhibition; GFP/RFP ratio change, % at 20 µM; P50281; AID 651647; HT1080 RFP-PRO-GFP cells, GFP/RFP ratio fluorescence, overnight; percent of plate control window, DMSO zero; actives 0.061% (n = 360,000);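 active means GFP/RFP ratio change of at least 30% with cell ATP level not reduced by more than half and red fluorescence within 50% of control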
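Compound: 20 µM single dose, 1% DMSO / System: HT1080 RFP-PRO-GFP cells / Controls: DMSO and RFP-L50D-GFP cell wells / Read-out basis: GFP/RFP fluorescence ratio / Schedule: overnight compound exposure at 37 °C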
GSK3A inh: inhibitors of human GSK-3 alpha kinase; P49840; ADP-Glo luminescence, 60 min; inhibition, % at 10 µM; actives 0.1% (n = 320,000); AID 2650;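 active means more than half of replicates show inhibition above 20%; inconclusive means some but at most half of replicates above 20% inhibition; inactive means no replicate shows inhibition above 20%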;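 further: GST-tagged GSK-3 alpha with peptide substrate and 25 µM ATP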
STK33 inh: inhibitors of human STK33 kinase. purified STK33, MBP phosphorylation, ADP-Glo luminescence. inhibition, % at 10 µM. actives 0.073% (n = 320,000). AID 2661;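 active means inhibition at or above 25%, using the most active replicate where run in duplicate; inactive means inhibition below 25%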
Target sequence (Q9BYT3 whole entry, looked up): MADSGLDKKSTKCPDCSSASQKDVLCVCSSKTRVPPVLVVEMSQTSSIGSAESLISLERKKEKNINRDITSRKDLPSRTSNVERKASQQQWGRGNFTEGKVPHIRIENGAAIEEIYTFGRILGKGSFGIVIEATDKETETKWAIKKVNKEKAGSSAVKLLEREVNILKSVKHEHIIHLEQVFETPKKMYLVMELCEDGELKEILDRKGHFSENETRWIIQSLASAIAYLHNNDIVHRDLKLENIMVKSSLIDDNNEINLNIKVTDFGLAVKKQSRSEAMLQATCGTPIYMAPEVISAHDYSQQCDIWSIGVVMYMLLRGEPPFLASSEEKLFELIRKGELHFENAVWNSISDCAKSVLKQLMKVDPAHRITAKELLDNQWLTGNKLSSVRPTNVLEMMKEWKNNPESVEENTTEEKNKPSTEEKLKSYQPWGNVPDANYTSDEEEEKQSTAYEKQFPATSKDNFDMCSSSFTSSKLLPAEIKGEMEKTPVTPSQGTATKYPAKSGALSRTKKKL
Hits are given with their value; - = inactive; ? = inconclusive; . = not tested or not shown.

SMILES | GSK3B inh | DSG3 Ab inh | MT1-MMP act inh | GSK3A inh | STK33 inh
C=CCC(NC(=O)N(C)C)(C(=O)OC)C(C)O (stereo unspecified) | . | . | - | . | .
CC(=O)N1CCC(C(=O)N2c3ccccc3N=C(c3ccc4c(c3)OCO4)C2C(=O)Nc2c(C)cccc2C)CC1 (stereo unspecified) | . | . | - | . | .
CCCCCC(=O)Nc1nc(C)c(-c2csc(Nc3cc(Cl)ccc3OC)n2)s1 | - | 79 | - | - | -
O=C(N/N=C/c1ccncc1)c1sc2ccccc2c1Cl | - | -1.9 | - | - | -
O=C(N/N=C/c1ccc(O)c(O)c1)N/N=C/c1ccc(O)c(O)c1 | - | - | - | 54 | -
CCCCNC(=O)c1nc(C2CCN(S(=O)(=O)c3ccc(S(C)(=O)=O)cc3)CC2)oc1-c1ccccc1 | . | . | - | . | .
CCN(CC)c1ccc2c(O)cc(=O)oc2c1 | - | - | - | - | -
O=C(N/N=C/c1ccc(OC(=O)c2ccccc2)cc1)c1cccnc1 | - | . | - | - | -
O=C(NC1CCCCC1)N(CCN1CCOCC1)Cc1cc2cc3c(cc2[nH]c1=O)OCCO3 | - | - | - | - | -
Cc1ccc2nc(C(C)(C)C)c(Cc3cccc(F)c3)n2c1 | . | . | - | . | .
Cc1ccc(NP(=O)(c2ccc(N(C)C)cc2NC(=O)c2cccs2)N2CCOCC2)cc1Cl (stereo unspecified) | - | 85 | - | - | -
OC(c1cc(Cl)cc(Cl)c1)c1ncc(-c2cccc(F)c2)[nH]1 (stereo unspecified) | . | . | - | . | .
Cc1cccc(CN2CCN(C3CN(Cc4ccc([N+](=O)[O-])cc4)S(=O)(=O)C3)CC2)c1 (stereo unspecified) | . | . | - | . | .
O=C(NCCCO)c1ccc2nc(-c3ccco3)c(-c3ccco3)nc2c1 | . | 36.3 | - | . | .
CCOC(=O)CN1C(=O)/C(=C/c2ccccc2Br)Oc2ccccc21 | - | -3.0 | - | - | -
COCCOC(=O)N1CCCCC1c1cc(C(=O)Nc2cccc3c2CCCC3)no1 (stereo unspecified) | . | . | - | . | .
O=C(N/N=C/c1ccc([N+](=O)[O-])cc1)c1[nH]ncc1Br | - | 59 | - | - | -
CCOC(=O)CCCN1CC(O)=C(c2nc(-c3ccc(Cl)cc3)cs2)C1=N | - | 96 | - | - | -
CC(C)(C)C(c1nc2ccccc2[nH]1)n1c(-c2ccsc2)nc2ccccc21 (stereo unspecified) | . | . | - | . | .
COc1ccc(NC(=O)CN2C(=O)/C(=C3\SC(=S)N(CCC(=O)O)C3=O)c3ccccc32)cc1 | - | 82 | - | - | -
CN(c1ccccc1C(=O)NC1CC2CCC1C2)S(=O)(=O)c1ccccc1 (stereo unspecified) | - | 38 | - | - | -
Cc1cc(=O)n(CCc2ccccc2)c(O)c1C#N | - | - | - | - | -
Cc1sc2ncnc(N3CCC(C(=O)Nc4ccc(OC(F)F)c(Cl)c4)CC3)c2c1C | . | . | - | - | -
O=C(COc1ccccc1)Nc1nc(-c2cccs2)cs1 | - | - | - | - | -
O=C1Nc2ccccc2/C1=N/N=C/c1ccc(-c2ccc([N+](=O)[O-])cc2)o1 | - | 72 | - | . | .
SMILES | GSK3B inh | DSG3 Ab inh | MT1-MMP act inh | GSK3A inh | STK33 inh
CC(=O)NC(c1ccccc1)c1nc(-c2cc3ccccc3o2)cs1 (stereo unspecified) | . | . | - | . | .
S=c1[nH]c(-c2ccccc2)cn1/N=C/c1cccnc1 | - | 80 | - | - | -
Nc1nc(Nc2ccccc2F)nc(NCCO)c1[N+](=O)[O-] | - | - | - | - | -
CC(C)CN1CCN(Cc2nc(C(C)C)cs2)CC1CCO (stereo unspecified) | - | -8.8 | - | - | -
C=CCNc1nc(N)c(C(=O)Nc2cc(C)on2)s1 | - | - | - | - | -
CCC(CC)c1nnc(NC(=O)c2ccc3ccccc3n2)s1 | - | 13 | - | - | -
COc1ccc(C2c3sc(=O)[nH]c3SC3C4CCC(C4)C23)cc1 (stereo unspecified) | - | - | - | - | -
O=C(CCS(=O)(=O)c1ccccc1)Nc1nc(-c2cccs2)cs1 | - | 69 | - | - | -
CCC(CC)c1nnc(NC(=O)c2cc(-c3ccccc3)nc3ccccc23)s1 | - | - | - | - | -
c1nc(N2CCCC2)c2[nH]cnc2n1 | - | - | - | - | 31
O=S(=O)(c1cccs1)N1CCN(c2ccccn2)CC1 | - | 80 | - | - | -
COC(=O)C1=CN(c2ccc(N3CCOCC3)cc2)C(N)=C(C#N)C1c1cccc(F)c1 (stereo unspecified) | . | . | - | . | .
NC(=O)Cc1ccc(C(=O)c2ccccc2F)s1 | - | - | - | - | -
COC(=O)c1ccc(=O)c2nc3/c(=C/O)c(O)cc(=O)c3[nH]c12 | . | 50 | - | - | -
COc1cc(/C=C2\SC(=Nc3ccc(Cl)c(C(=O)O)c3)NC2=O)c(Br)c(Br)c1O | - | - | - | - | 35
COc1cc(C2c3sc(=O)[nH]c3SC3C4CCC(C4)C23)ccc1O (stereo unspecified) | - | - | - | 77.6 | -
CCCCCC(=O)N1C[C@H](O)[C@@H](n2cc(C3CC3)nn2)C[C@@H]1c1ccc(C)cc1 | . | - | - | . | .
O=C(COc1cc2oc(=O)c3c(c2cc1Cl)CCC3)Nc1cccnc1 | - | 77.4 | - | - | -
Cc1ccc2[nH]c(=O)c(CN(CCCN3CCOCC3)C(=O)NC3CCCCC3)cc2c1 | - | 93 | - | - | -
O=C(Nc1ccc(N2CCOCC2)cc1)c1ccc2nc(-c3ccco3)c(-c3ccco3)nc2c1 | - | 2.0 | - | . | .
O=C1Nc2ccccc2-n2nnnc2C1N1CCN(CCN2CCOCC2)CC1 (stereo unspecified) | . | . | - | . | .
CCN1CCN(c2nc(-c3ccccc3Cl)nc3ccccc23)CC1 | - | - | - | - | -
Oc1ccccc1-c1nnc(COc2ccc(Cl)cc2Cl)o1 | - | 66 | - | - | -
CCCn1c(C)nc2c(c1=O)c1nc3ccccc3nc1n2-c1ccccc1 | . | 88 | - | . | .
CC(C)CCNc1nc(N)c([N+](=O)[O-])c(NCCO)n1 | -67 | . | - | 80 | -
SMILES | GSK3B inh | DSG3 Ab inh | MT1-MMP act inh | GSK3A inh | STK33 inh
O=C(N/N=C/c1ccc(OC(=O)c2ccc([N+](=O)[O-])cc2)cc1)c1cccnc1 | - | 8.2 | - | - | -
Cc1cc(C(=O)N/N=C/c2ccc([N+](=O)[O-])cc2)c2ccccc2n1 | - | . | - | - | -
CCOC(=O)[C@]12CCC=C1N(CCC1=CCCCC1)C(=O)[C@H](CC(=O)N1CCCCC1)C2 | . | . | - | . | .
CCCCC(CC)CN=C(N)NC(N)=NCCCCCCN=C(N)NC(N)=NCC(CC)CCCC (stereo unspecified) | . | - | . | - | 29
O=C(CCCCCCCC(=O)c1ccccc1)c1ccccc1 | - | - | - | - | -
Cc1nc2c(cc1C(=O)N/N=C/c1ccc([N+](=O)[O-])cc1)c(=O)n(C)c(=O)n2C | - | -7.8 | - | - | -
COC(=O)[C@]12CCCCC=C1N(Cc1ccc3c(c1)OCO3)C(=O)[C@H](CC(=O)NCC13CC4CC(CC(C4)C1)C3)C2 | . | . | - | . | .
CCc1ccc(/C(C)=N/NC(=O)CNC(=O)/C=C/c2ccco2)cc1 | - | 64 | . | - | -
C[C@H](c1ccccc1)N1C[C@H](COCc2ccccc2)Oc2cc(N3CCC[C@H]3C(N)=O)ccc2S1(=O)=O | . | . | - | . | .
